{"data": "Assay results of several laboratories", "target": "Serine/threonine-protein kinase SBK1 (SBK1, Homo sapiens, UniProt Q52WX2)"}
{"Structure (SMILES)": "Nc1ncc2c(n1)-c1c([nH]c3ccc(C#CC4CC4)cc13)CCCC2", "read-out": "binding", "method": "competition with immobilised ligand", "tested at": "1 µM", "remaining binding [%]": 100}
{"Structure (SMILES)": "C[C@H](c1cccc(C#N)c1)n1cc(Cl)cc(C(N)=O)c1=N", "read-out": "cell-free assay", "method": "competition with immobilised ligand", "tested at": "1 µM", "remaining binding [%]": 83}
{"Structure (SMILES)": "O=C(NCC1CCOCC1)c1n[nH]cc1NC(=O)c1c(F)cccc1F", "read-out": "binding", "method": "competition with immobilised ligand", "tested at": "1 µM", "remaining binding [%]": 70}
{"Structure (SMILES)": "CCCOc1ccc([C@H]2[C@H](C(=O)O)[C@@H](c3ccc4c(c3)OCO4)CN2CC(=O)Nc2c(CC)cccc2CC)cc1", "read-out": "cell-free assay", "method": "competition with immobilised ligand", "tested at": "1 µM", "remaining binding [%]": 78}
{"Structure (SMILES)": "CC1CCCN1c1nccc(-c2cnn3ncccc23)n1 (stereo not shown)", "read-out": "binding", "tested at": "1 µM", "remaining binding [%]": 100}
{"Structure (SMILES)": "Cc1cnc(Nc2ccc(C(=O)N3CCC(N4CCCC4)CC3)cc2)nc1-c1cc2ccccc2s1", "read-out": "binding", "method": "competition with immobilised ligand", "tested at": "1 µM", "remaining binding [%]": 51}
{"Structure (SMILES)": "FC(F)(F)Oc1cccc(-c2cnc3ccc(-c4ccncc4)nn23)c1", "read-out": "binding", "method": "competition with immobilised ligand", "tested at": "5 µM", "remaining binding [%]": 85}
{"Structure (SMILES)": "O=C(c1ccc(Nc2nccc(-c3cc4ccccc4s3)n2)cc1)N1CCC(N2CCCC2)CC1", "read-out": "binding", "method": "competition with immobilised ligand", "tested at": "1 µM", "remaining binding [%]": 88}
{"Structure (SMILES)": "c1cnn2ncc(-c3ccnc(N4CCC45COC5)n3)c2c1", "read-out": "binding", "tested at": "1 µM", "remaining binding [%]": 65}
{"Structure (SMILES)": "c1cncc(-c2cccc(Nc3nccc(NC4CCCCC4)n3)c2)c1", "read-out": "binding", "method": "competition with immobilised ligand", "tested at": "10 µM", "remaining binding [%]": 66}
{"Structure (SMILES)": "Cc1c[nH]c2nccc(Oc3c(F)cc(Nc4cc(Cl)nc(N)n4)cc3F)c12", "read-out": "cell-free assay", "method": "competition with immobilised ligand", "tested at": "0.1 µM", "remaining binding [%]": 94}
{"Structure (SMILES)": "CN(CCCC(F)(F)F)c1nccc(-c2cnn3ncccc23)n1", "read-out": "binding", "tested at": "1 µM", "remaining binding [%]": 85}
{"Structure (SMILES)": "CNC(=O)[C@@H]1CC[C@@H](n2c(-c3ccc4cnccc4c3)nc3ccc(C(=O)NCc4cccc(C(N)=O)c4)cc32)C1", "read-out": "binding", "method": "competition with immobilised ligand", "tested at": "1 µM", "remaining binding [%]": 100}
{"Structure (SMILES)": "COc1ncc2cc3ccccc3nc2c1C#N", "read-out": "cell-free assay", "method": "competition with immobilised ligand", "tested at": "5 µM", "remaining binding [%]": 82}
{"Structure (SMILES)": "C[C@@H]1CCN(c2nccc(-c3cnn4ncccc34)n2)C1", "read-out": "binding", "tested at": "1 µM", "remaining binding [%]": 85}
{"Structure (SMILES)": "O=C(NCc1ncc(C(F)(F)F)cc1Cl)c1ccc2c(c1)C1(CCS(=O)(=O)CC1)[C@H](C1CC1)N2S(=O)(=O)c1ccc(F)cc1", "read-out": "cell-free assay", "method": "competition with immobilised ligand", "tested at": "1 µM", "remaining binding [%]": 97}
{"Structure (SMILES)": "F[C@@H]1CCN(c2nccc(-c3cnn4ncccc34)n2)C1", "read-out": "binding", "tested at": "1 µM", "remaining binding [%]": 100}
{"Structure (SMILES)": "O=C(NCCCN1CCOCC1)c1ccc(Nc2nccc(-c3cc4ccccc4s3)n2)cc1", "read-out": "binding", "method": "competition with immobilised ligand", "tested at": "1 µM", "remaining binding [%]": 71}
{"Structure (SMILES)": "CC(=O)c1c(NS(C)(=O)=O)c2cc(-c3ccc(Cl)cc3)c(-c3ccc(Cl)cc3Cl)nc2n(C)c1=O", "read-out": "cell-free assay", "method": "competition with immobilised ligand", "tested at": "1 µM", "remaining binding [%]": 77}
{"Structure (SMILES)": "COc1cnc(Nc2cccc(S(N)(=O)=O)c2)nc1N1CCN(c2ccccc2)C(=O)C1", "read-out": "binding", "method": "competition with immobilised ligand", "tested at": "1 µM", "remaining binding [%]": 61}
{"Structure (SMILES)": "O=S(=O)(NC1CCC(c2cc(F)ccc2F)(S(=O)(=O)c2ccc(Cl)cc2)CC1)C(F)(F)F (stereo not shown)", "read-out": "cell-free assay", "method": "competition with immobilised ligand", "tested at": "1 µM", "remaining binding [%]": 75}
{"Structure (SMILES)": "N[C@@H]1CCN(c2nccc(-c3cnn4ncccc34)n2)C1", "read-out": "binding", "tested at": "1 µM", "remaining binding [%]": 94}
